A word on the IC50: it is the concentration that gives 50% inhibition. One may read the half-life as how long it takes for the measured level to halve.

Calls of active or inactive are those of the source. The rule behind the calls is not given here.

Results on one compound are retold here after ChEMBL document CHEMBL4680165, “β-Lactams with antiproliferative and antiapoptotic activity in breast and chemoresistant colon cancer cells” (Eur J Med Chem, 2020).

The test system of data set [1] is MCF7. As to the kind of experiment: Induction of apoptosis in human MCF7 cells assessed as downregulation of Bcl-2 expression level measured after 48 hrs by Western blot analysis. Particulars: dose 0.05-0.5 µM. The data set is classed as functional, cell-based. The procedure, abridged:
(§1)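 MCF-7 cells (1 × 10^5 per flask) were treated at 0.05, 0.1 and 0.5 µM for 48 and 72 h; vehicle was 0.1% v/v ethanol. Lysis was in RIPA buffer with protease and phosphatase inhibitors. Equal protein (BCA) was run on 12% SDS-PAGE and blotted for Mcl-1, Bcl-2 and survivin, with GAPDH as loading control and ECL detection. Three independent experiments.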

In data set [2] the target is T1, Tubulin (Homo sapiens) (UniProt P68371+Q9H4B7+P0DPH7+P68366+Q13509+Q71U36+P04350+Q3ZCM7+P07437+P68363+Q9BQE3+Q6PEY2+Q13885+Q9BVA1+Q9BUF5). As to the kind of experiment: Induction of microtubule depolymerization in human MCF7 cells at 10 to 100 nM after 16 hrs by immunofluorescence staining based confocal microscopic analysis. Format: cell-based. The conditions noted are these: dose 10-100 nM. The procedure, abridged: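 MCF-7 cells seeded 1 × 10^5 cells/mL on chamber slides, exposed 16 h to vehicle [1% ethanol (v/v)] or test agent (0.01, 0.05, 0.1 µM). Fixed in 4% paraformaldehyde, permeabilised in 0.5% Triton X-100, blocked in 5% BSA, then stained with anti-α-tubulin-FITC (DM1A) 2 h rt, Alexa Fluor 488 1 h, DAPI mount. Confocal imaging; three independent experiments.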

For data set [3], the system named is HT-29. As to the kind of experiment: Antiproliferative activity against human HT-29 cells assessed as reduction in cell viability after 72 hrs by alamar blue assay. The data set is classed as functional, cell-based. The conditions noted are these: HT-29, 72 h. In a few lines:
(§2)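 Cells seeded at 5 x 10^3/well (MCF-7) or 1 x 10^4/well (HT-29, HEK-293T) and treated after 24 h with serial dilutions (0.001-100 µM) in 1% v/v ethanol vehicle. Alamar Blue 10% v/v added at 72 h, then 3-5 h at 37 °C in the dark; fluorescence ex 530/em 590 nm. Viability relative to vehicle; IC50 from dose-response curves; mean of three experiments in triplicate.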
(In general: Alamar Blue is a resazurin reagent that responds to reducing activity.)

Data set [4] concerns HT-29. As to the kind of experiment: Induction of apoptosis in human HT29 cells assessed as cell apoptosis at 1 uM after 48 hrs by Annexin V-FITC and propidium iodide staining based flow cytometry. Format: functional. In a few lines: (§3)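 HT-29 cells were treated at 1 µM for 24, 48 and 72 h against an untreated control. Cells were stained with Annexin V in binding buffer (HEPES pH 7.4, NaCl, CaCl2) for 30 min on ice in the dark, washed, resuspended in PI-containing buffer and read at once by flow cytometry. Quadrants: early apoptotic, late apoptotic, necrotic (Annexin V−/PI+).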
(In flow cytometry, cells or beads pass a laser one at a time.)

Data set [5] deals with MCF7. As to the kind of experiment: Induction of apoptosis in human MCF7 cells assessed as early apoptotic cells after 48 hrs by Annexin V-FITC and propidium iodide staining based flow cytometry. The data set is classed as functional, cell-based. The conditions noted are these: dose 10-1000 nM. In a few lines:
(§4)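 MCF-7 cells were seeded at 1 × 10^5 cells/mL and treated for 48 h at 0.01, 0.1 and 1 µM; vehicle was 0.1% v/v ethanol. Annexin V staining was done on ice in the dark for 30 min in HEPES/NaCl/CaCl2 binding buffer, followed by PI. Flow cytometry scored early apoptotic (Annexin V+/PI−) and late apoptotic (Annexin V+/PI+) cells; total apoptotic is Annexin V-positive cells.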

Data set [6] relates to MCF7. As to the kind of experiment: Induction of apoptosis in human MCF7 cells assessed as total apoptotic cells at 0.01 uM after 48 hrs by Annexin V-FITC and propidium iodide staining based flow cytometry (reference value: 10 %). Format: functional. The procedure, abridged: as §4
Data set [7] concerns the target UDP-glucuronosyltransferases (UGTs) (Homo sapiens, UniProt O60656+O75310+O75795+P06133+P0DTE4+P0DTE5+P16662+P19224+P22309+P22310+P35503+P35504+P36537+P54855+Q6UWM9+Q9BY64+Q9HAW7+Q9HAW8+Q9HAW9). As to the kind of experiment: Metabolic stability in human liver microsomes assessed as UGT-mediated N-glucuronidation by measuring half life at 3 uM measured up to 45 mins by LC-MS/MS analysis. The data set is classed as ADME. Particulars: liver microsomes. The procedure, abridged:
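Pooled human liver microsomes (0.5 mg/mL protein final) with alamethicin (25 µg/mg) in 0.1 M phosphate pH 7.4, compound 3 µM final (0.25% DMSO), preincubated 37 °C. Reaction started with UDPGA (1 mM final). Sampled at 0, 5, 15, 30, 45 min into methanol, analysed by LC-MS/MS. Minus-UDPGA control run 45 min. Single incubations; t½ and CLint taken from the elimination rate constant.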

In data set [8] the test system is MCF7. As to the kind of experiment: Induction of apoptosis in human MCF7 cells assessed as total apoptotic cells at 0.1 uM after 48 hrs by Annexin V-FITC and propidium iodide staining based flow cytometry (reference value: 10 %). The data set is classed as functional. The procedure, abridged:
as §4

Data set [9] concerns HT-29. As to the kind of experiment: Cell cycle arrest in human HT-29 cells assessed as accumulation at G2/M phase at 1 uM measured by PI staining based flow cytometry analysis. Format: functional. The conditions noted are these: TDE = time-dependent effect. In a few lines: (§5)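 Cells (1 × 10^5/well) were treated at 1 µM for 24, 48 and 72 h; vehicle was 0.1% v/v ethanol. Cells were trypsinised, fixed in ice-cold 70% ethanol overnight at −20 °C, then stained with PI (50 µg/mL) plus DNase-free RNase A (50 µg/mL) at 37 °C for 30 min. DNA content of 10,000 cells per group was read by flow cytometry at 488 nm.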

Data set [10] relates to HT-29. As to the kind of experiment: Cell cycle arrest in human HT-29 cells assessed as accumulation at G2/M phase at 1 uM measured after 48 hrs by PI staining based flow cytometry analysis (reference value: 11 %). Format: functional. In a few lines:
as §5

Data set [11] has as its system HT-29. As to the kind of experiment: Induction of apoptosis in human HT29 cells assessed as necrotic cells at 1 uM after 72 hrs by Annexin V-FITC and propidium iodide staining based flow cytometry (reference value: 3 %). The data set is classed as functional. The procedure, abridged: as §3
Data set [12] concerns MCF7. As to the kind of experiment: Induction of apoptosis in human MCF7 cells assessed as downregulation of Bcl-2 expression level measured after 72 hrs by Western blot analysis. The data set is classed as functional, cell-based. Particulars: dose 0.05-0.5 µM. The procedure, abridged:
as §1
For orientation: In western blotting, separated proteins are transferred to a membrane and probed.

For data set [13], the system named is HT-29. As to the kind of experiment: Induction of apoptosis in human HT29 cells assessed as cell apoptosis at 1 uM after 72 hrs by Annexin V-FITC and propidium iodide staining based flow cytometry. The data set is classed as functional. The procedure, abridged: as §3
Data set [14] has as its system MCF7. As to the kind of experiment: Antiproliferative activity against human MCF7 cells assessed as reduction in cell viability after 72 hrs by alamar blue assay. Format: functional, cell-based. Particulars: MCF7, 72 h. In a few lines: as §2
Data set [15] deals with HT-29. As to the kind of experiment: Cell cycle arrest in human HT-29 cells assessed as accumulation at sub-G1 phase at 1 uM measured after 48 hrs by PI staining based flow cytometry analysis (reference value: 2.5 %). The data set is classed as functional. The procedure, abridged:
as §5

Data set [16] concerns the target T1, Tubulin (Homo sapiens). As to the kind of experiment: Induction of microtubule depolymerization in human MCF7 cells assessed as induction of cell rounding at 100 nM for 5 hrs by immunofluorescence staining based confocal microscopic analysis. The procedure, abridged: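 MCF-7 cells were seeded at 1 × 10^5 cells/mL on chamber slides and treated at 0.01, 0.05 and 0.1 µM. Controls were vehicle (1% v/v ethanol), CA-4 (0.01 µM) and paclitaxel (1 µM). Cells were fixed and stained with anti-α-tubulin-FITC (DM1A) and Alexa Fluor 488, then counterstained with DAPI. Imaging was by confocal microscopy over three separate experiments.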

The subject of data set [17] is HT-29. As to the kind of experiment: Cell cycle arrest in human HT-29 cells assessed as accumulation at G2/M phase at 1 uM measured after 72 hrs by PI staining based flow cytometry analysis (reference value: 11 %). The data set is classed as functional. In a few lines: as §5
Data set [18] concerns MCF7. As to the kind of experiment: Cell cycle arrest in human MCF7 cells assessed as accumulation at G2/M phase at 1 uM measured after 48 hrs by PI staining based flow cytometry analysis (reference value: 24 %). Format: functional. In a few lines: as §5

Turning to `COc1ccc([C@H]2[C@H](O)C(=O)N2c2cc(OC)c(OC)c(OC)c2)cc1F`, the Activity result is “Dose-dependent effect” in the data set with MCF7 [1]; 25% with HT-29 [4]; “Dose-dependent effect” with MCF7 [5]; 13% with MCF7 [6]; 20% in the data set with MCF7 [8]; “Tde” with HT-29 [9]. Further, the Activity in the data set on HT-29 [10] is 57%; in the data set with HT-29 [11] it was 22%; with MCF7 [12], “Dose-dependent effect”; in the data set on HT-29 [13], 2%; with HT-29 [15] it was 11%; in the data set on HT-29 [17] it was 64%. Moreover, the Activity with MCF7 [18] is 75%. Besides, the result at Tubulin (Homo sapiens) [2] and at Tubulin (Homo sapiens) [16] was Active. Further, the IC50 in the data set with HT-29 [3] worked out at 3 nM; in the data set with MCF7 [14], 22 nM. Besides, the half-life at 3 µM in [7] is 1.63 h.
